# Measurements pooled from the literature.
SMILES,target or system,test,system,conditions,quantity,result
CC(C)(C)[C@H](N)C(=O)Nc1ccccc1/N=c1\cc(-c2ccc3c(c2)OCO3)oc2ccccc12,MDA-MB-468,"cell growth or viability, CCK-8",,1 µM,inhibition,-1.02%
COCCNC(=O)c1ccc(-c2nc3ccc4[nH]ncc4c3c3c2CCCC3)cc1,MV4-11,"cell growth or viability, resazurin",,72 h,GI50,400 nM
Cc1ccccc1Cn1nc(-c2ccc(CO)o2)c2ccccc21,RBE,"cell growth or viability, ATP luminescence",,"46 µM, 72 h",inhibition,61%
CN(C)CCNC(=O)c1ccc(-c2nc3ccc4[nH]ncc4c3c3c2CC3)cc1,MV4-11,"cell growth or viability, resazurin",,72 h,GI50,1300 nM
OCc1ccc(N(Cc2ccc(F)cc2)CC2CC2)cc1Cl,RBE,"cell growth or viability, ATP luminescence",,"46 µM, 72 h",inhibition,55%
NCCC(=O)Nc1ccccc1/N=c1\cc(-c2ccc3nc(N)oc3c2)oc2ccc(F)cc12,MDA-MB-468,"cell growth or viability, CCK-8",,1 µM,inhibition,59.8%
COCc1ccc(-c2nn(Cc3ccccc3)c3ccccc23)o1,RBE,"cell growth or viability, ATP luminescence",,"46 µM, 72 h",inhibition,49%
O=C(O)c1cn(C2CC2)c2cc(N3CCNCC3)c(F)cc2c1=O,Escherichia coli,"microbial growth, well diffusion",ATCC25922,100 µg/mL,inhibition zone,35 mm
CCN(Cc1ccc(F)cc1)c1ccc(CO)c(Cl)c1,RBE,"cell growth or viability, ATP luminescence",,"46 µM, 72 h",inhibition,53%
N[C@@H](CO)C(=O)Nc1ccccc1/N=c1\cc(-c2ccc3c(c2)OCO3)oc2ccccc12,MDA-MB-468,"cell growth or viability, CCK-8",,1 µM,inhibition,7.66%
CN(C)CCNC(=O)c1ccc(-c2nc3ccc4[nH]ncc4c3c3c2CCCCC3)nc1,MV4-11,"cell growth or viability, resazurin",,72 h,GI50,236 nM
CC1(C)S[C@@H]2[C@H](NC(=O)[C@H](N)c3ccccc3)C(=O)N2[C@H]1C(=O)O,Micrococcus luteus,"microbial growth, broth dilution",ATCC4698,,MIC,1.35 µM
O=C(NCCN1CCCC1)c1ccc(-c2nc3ccc4[nH]ncc4c3c3c2CCCC3)cc1,MV4-11,"cell growth or viability, resazurin",,72 h,GI50,366 nM
C[C@H](N)C(=O)Nc1ccccc1/N=c1\cc(-c2ccc3c(c2)OCCO3)oc2c(N)cccc12,MDA-MB-468,"cell growth or viability, CCK-8",,1 µM,inhibition,2.63%
